Drawing on the RNAGym collection of RNA variant scans (doi:10.1126/science.aae0568), this text covers yeast fitness for 167 variants.

B1: tRNA (parent)
chain: GUUCCGUUGGCGUAAUGGUAACGCGUCUCCCUCCUAAGGAGAAGACUGCGGGUUCGAGUCCCGUACGGAACG

This sample holds only a part of the variants without activity.

This data set covers variants of B1. The experiment in a line: yeast fitness relative to wild type (ratio to wild type); higher = fitter; tRNA-Arg(CCU), competitive growth, 37 C, YPD. In outline: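 Gene amplicons from the start population and from each of six end populations were read by 100-nucleotide paired-end sequencing. Those end populations came from pooled Saccharomyces cerevisiae strains carrying tRNA-Arg(CCU) gene variants at the native locus, competed in YPD at 37°C for 24 hours. Fitness relative to wild type was worked out from changes in genotype frequencies. Genotypes needed ≥ 100 starting reads, and estimates < 0.5 were set to 0.5.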
Take G23A U53G: the yeast fitness is at most 0.5. As to G10C C22U G44C, the yeast fitness was at most 0.5. On to A21G C55U, for which the yeast fitness was 0.704. Consider A37U G52A U54C G56C A57G, for which the yeast fitness was at most 0.5. As for A20C A40U A65U G67C, the yeast fitness is at most 0.5. Next, A21C U32C: 0.864; U3C C24U C29G C49U: 0.618; A21U A40C A42U A43G C49U G50C C66U: at most 0.5.

For G12A C29A A65U, the yeast fitness is at most 0.5. For U19C A20C C24A the value was at most 0.5. Next, A20G G25C C33U C49A U53A G67A: at most 0.5; G10A U19A C46A: 0.542. Next, C31U A40C C49U G52A: at most 0.5; A20C C29U G50C U59G C62U G68A: 0.567; A20C G67C A69G: 0.539. U7C C60U: the yeast fitness came out at 0.785. Next, U2C A15U A20U A69U: at most 0.5; G23C C24A G38A C62A A69G: at most 0.5; C4U C11G G18C U47A G63A: at most 0.5. Turning to C33A G58C C62G U64G, the yeast fitness is at most 0.5. Consider U2C G6C, for which the yeast fitness stood at 0.861. G23A C49U A65C: the yeast fitness is 0.523. For U7A G9A G17A C24A the value was at most 0.5. Next, A14U A15C: 0.681; A21G U59A U64A: at most 0.5; C11G A14G A21U A36G: at most 0.5. Next, C4A C5A C34A C46U A65C: at most 0.5.

U2A U26A: the yeast fitness amounted to 1.06. As for U7A A70C, the yeast fitness worked out at 0.817. Next, C27G U28A G52A C55U: at most 0.5; G17C C27U G67C: at most 0.5. With C11A U19G A36G, the yeast fitness amounted to 0.521. For C5G C61G A69G the value was at most 0.5.

As for U16C A37U, the yeast fitness amounted to 0.683. As for U32A A42G C55U, the yeast fitness is at most 0.5.

As for U16C C29A C55G A70U, the yeast fitness was at most 0.5. Turning to U7C U47G, the yeast fitness is at most 0.5. Next, G6C C33G G38C: at most 0.5; C29G A37C A42U A57G G67A: at most 0.5.

As to C5U C49U G56U, the yeast fitness was determined as 0.538. Next, U19C U32C C33G C34U U54A C66U: at most 0.5; C31U G41C C61U: 0.574; G6C A65C: 0.872.

As to G23A C24U A37C G41C U54C U64C, the yeast fitness is at most 0.5. Next, A15C C24U: 0.601.

Consider A40G G44A U47C, for which the yeast fitness amounted to 0.571.

U7A C60A: the yeast fitness came out at 0.577. For G6A G39C U54C the value was at most 0.5; for U2A C4U U8G C31A G44C A65G, at most 0.5. Next, C4A U16C G17A G56C: at most 0.5; U32G G39C C49U G52C: at most 0.5. For C11G A14G A15U G23C G68C the value was at most 0.5; for U2A C5A C22G C24U G50C, at most 0.5; for C22G A43C C55G, 0.577. On to A21G G25A A42C, for which the yeast fitness was determined as 0.707. For C24G G63A the value was 0.554. Next, C24G C29U G51C A70U: at most 0.5; C22U G25C C62U: 0.67. Consider C62G U64C, for which the yeast fitness is 0.97. For G9C C24U U26G C62U the value was at most 0.5; for A40U G67A, 0.82.

Regarding A21G G50A, the yeast fitness came to 1.14. On to U7C A37G A42C C49G C66G A70U, for which the yeast fitness is at most 0.5.

Regarding A14G U16A C33A U59C, the yeast fitness was at most 0.5. Next, C5A A21C C30G C34U G38C C49U: at most 0.5; G6C A14G A20C: 0.501. Next, C66U G67A: 0.841; U3G C5G C11U C29U U32C C60U: at most 0.5; U2A G23A C29G C49U: 0.575. Next, C24G C31A: 0.526; G9A A14G C29U U32A A43U: at most 0.5.

For the variant G6C U7C G48A, the yeast fitness stood at 0.614. Next, U13A A42G: 0.851; C4U C27U U64C: 0.757; C27A A69U: 0.846. Turning to C4A A14C U26C A36G A65U, the yeast fitness was at most 0.5. For C4A C31A G56A the value was 0.649. Next, U7A C33U G51C: 0.559; G10C C11U G25C C30G G67C: 0.511. Next, C29U C30U A65G: 0.704.

For the variant A21U A36C C49A C62U A65U, the yeast fitness was at most 0.5.

Consider G48A G63A A70U, for which the yeast fitness is 0.811. Next, A14G G18C C31A: at most 0.5; C27U G41C C61G: at most 0.5. As to C5G A15U U35A G50A U54G, the yeast fitness is at most 0.5.

C24A C34U C49A A65U: the yeast fitness is at most 0.5.

For the variant U3C C31U G68C, the yeast fitness is 0.664. With G6C A14G A20C G68C, the yeast fitness is at most 0.5. Turning to C11A U32C A70C, the yeast fitness was determined as 0.549. As to C4G G10U A14U C24U C33U G52A, the yeast fitness worked out at 0.544. Consider C29U U35A C61G, for which the yeast fitness is at most 0.5. Turning to C33G C62A G63C, the yeast fitness was at most 0.5. Next, C5U C31G C33G C34U C49U G68A: 0.543; U8C C61A A65U: at most 0.5; U7C C62U C66G: at most 0.5. C5U C31G U47C G48C: the yeast fitness was at most 0.5. Consider C4U A15C G41A G63C, for which the yeast fitness was at most 0.5. Regarding G25U C29G A42C C66U G67A, the yeast fitness is at most 0.5. Next, C5G U13C G58C: 0.74. With U8A G23C C61U, the yeast fitness came out at 0.575. Next, C5U G10A U16A A65G: at most 0.5; A42U G63A: 0.868. On to G10C G51C C61U, for which the yeast fitness is at most 0.5. C5U A21G G39C: the yeast fitness worked out at 0.515. For A14C C22G G63A the value was 0.642; for A14G A15C G51C C61G, at most 0.5. With G6C A37C G51A U53C C62A A70C, the yeast fitness was at most 0.5. Next, U3C G18A U53A U54G: 0.544; C4U G10C G23A U26C U32C A43G U53A: at most 0.5; A43C A57U: 0.678. Next, A21U C24A A45U: at most 0.5; A36U A57C C62U: 0.627. For G12A C29A A45U the value was 0.531; for C11A A43U U64C, at most 0.5; for A14U C27G G52A C60U, at most 0.5. As for G6C C11U A21C G52A C61A G67C, the yeast fitness was at most 0.5. Next, U7A G9C G17C G48A A69C: at most 0.5; A42C C49G G50A: 0.507. Regarding G17C U28C C55A C60A, the yeast fitness was at most 0.5. Take A36G A45U A70U: the yeast fitness came out at 0.708.

Turning to A15G G23C G38C G52C C66A, the yeast fitness is at most 0.5.

In the case of U13C C62G, the yeast fitness was 0.804. For C4G G9C C27A A36G C46A C55U A65C the value was at most 0.5; for U19C C29U A43G, 0.677. For C5G G25A A70C the value was 0.758; for U3G U16A A45U A70G, at most 0.5; for A40U G51C, 0.518. For U3A A40U the value was 0.841. Turning to G9A A36C A40C A45C, the yeast fitness was at most 0.5.

For the variant C24U A57G C60U G68C, the yeast fitness was at most 0.5. For U7A G10C C27G U32A the value was at most 0.5; for C22A C31G A37G G38C A43G G58C, 0.532; for G10A A42G G50C, at most 0.5.

In the case of C4U G10C, the yeast fitness came to 0.625. Take C11U A21G A37U A40G G41A: the yeast fitness was at most 0.5. Next, G23C C24U A37C G50C: at most 0.5; G9C A21G C66U A69U: at most 0.5; A37U C62A: 0.523. For G38A G44C U47G the value was at most 0.5.

As for C5U A15G A42G G58C G68A, the yeast fitness is at most 0.5. On to G17A C31U, for which the yeast fitness came to 0.74. For G38U C60A the value was 0.541; for U3G A15U C61A, at most 0.5; for C34G C49G U54A A57C G68A, at most 0.5.

In the case of A14C C49U U64A, the yeast fitness is 0.556. On to C5U A20C C29A C49G A57G, for which the yeast fitness was at most 0.5. For C33G C49A C55G G56C the value was 0.561. Turning to A15C U19C A37C G51A G67C, the yeast fitness is at most 0.5.

For the variant C5G A37C A57U, the yeast fitness was at most 0.5. Next, U19A U32A A36G: at most 0.5; C34G A69U A70C: 0.696; U28A A57U: 0.598.

For the variant U3C G12A A37C A45U G48C G50A, the yeast fitness was at most 0.5.

C11G A20G G44C U54C C62A: the yeast fitness turned out to be 0.87. Turning to A14G A69U, the yeast fitness was 0.921. Next, G39C C55G C66U: at most 0.5; U8C G38C U64A C66U: at most 0.5; C5G G6C C49A: at most 0.5. Next, A43U G67U: 0.87. Turning to C33G A37U A40C A69U, the yeast fitness is 0.543. Next, U13A C22A A36U A65G: at most 0.5; C11U A21C A43G: at most 0.5. As for C4A G41A A45U G58U C60A, the yeast fitness was at most 0.5. For U8A G10C C66U the value was at most 0.5; for U7A C34A G56C G68C, at most 0.5; for C5U C34U U35C A70C, at most 0.5. Consider G12C U16C U28A C60U, for which the yeast fitness is at most 0.5.
